# From ChEMBL document CHEMBL1145421, “Discovery of novel antitumor antimitotic agents that also reverse tumor resistance” (J Med Chem, 2007)
# Calls of active or inactive are those of the source. No cut-off for these calls is given here.
# Assays:
# [1] = Cytotoxicity against human T24 cells after 48 hrs by SRB binding assay; assay type: cell-based; conditions: T-24, 48 h
# MCF7 [2] = assay: Cytotoxicity against human MCF7 cells after 48 hrs by SRB binding assay; assay type: functional, cell-based; conditions: MCF7, 48 h
# Summary of the method: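 Drug-sensitive MCF-7 cells seeded at ~15% confluency and allowed 24 h recovery. Exposed 48 h to graded concentrations. Survival measured by SRB binding as % decrease versus ethanol-vehicle controls, mean of triplicate wells.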
# [3] = Cytotoxicity against Pgp overexpressing human NCI/ADR cells after 48 hrs by SRB binding assay; assay type: functional, cell-based; conditions: NCI/ADR-RES
# Summary of the method: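 NCI/ADR (Pgp-overexpressing) cells seeded at ~15% confluency and allowed 24 h to attach. Exposed 48 h to graded concentrations, as solubility allowed, without vinblastine. Survival measured by sulforhodamine B binding as % decrease in SRB binding versus ethanol-vehicle controls, mean of three wells per condition.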
# [4] = Cytotoxicity against MRP1 overexpressing human MCF7/VP cells after 48 hrs by SRB binding assay; assay type: functional, cell-based
# Summary of the method: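 MCF-7/VP (MRP1-expressing, Pgp-negative) cells seeded at ~15% confluency and allowed 24 h to attach. Exposed 48 h to graded concentrations without vincristine. Survival measured by SRB binding versus ethanol controls.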
# MCF7 [5] = assay: Growth inhibition of Pgp deficient MCF7 cells expressing MRP1; assay type: functional, cell-based; conditions: Homo sapiens
# Summary of the method: (§1)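 NCI/ADR (Pgp-overexpressing) or MCF-7/VP (MRP1-expressing, Pgp-negative) cells were seeded at about 15% confluency and allowed to attach for 24 h. They were then exposed for 48 h to varying compound concentrations, limited by solubility, without added vinca drug. Survival was read by sulforhodamine B binding against ethanol solvent controls. Each value is the mean of three equally treated wells.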
# [6] = Growth inhibition of NCI/ADR cells expressing Pgp/MRP1; assay type: functional, cell-based; conditions: Homo sapiens, NCI/ADR-RES; summary of the method: as §1
# [7] = Growth inhibition of Pgp deficient MCF7/VP cells expressing MRP1; assay type: functional, cell-based; conditions: Homo sapiens; summary of the method: as §1
# HL-60 [8] = assay: Cell cycle arrest in HL60 cells assessed as accumulation in G0/G1 phase at 80 nM; assay type: functional, Homo sapiens
# Summary of the method: (§2)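 HL-60 cells exposed 24 or 48 h to drug or ethanol vehicle. Nuclei prepared by detergent-trypsin method: citrate/sucrose/DMSO buffer, trypsin, then trypsin inhibitor plus RNase A, then propidium iodide with spermine, 30 min at 4 °C. Filtered, resuspended, DNA content measured by flow cytometry. Percentages given for G0/G1, S and G2/M. Mean ± SEM.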
# HL-60 [9] = assay: Cell cycle arrest in HL60 cells assessed as accumulation in S phase at 80 nM; assay type: functional, Homo sapiens; summary of the method: as §2
# HL-60 [10] = assay: Cell cycle arrest in HL60 cells assessed as accumulation in […] phase at 80 nM; assay type: functional, Homo sapiens; summary of the method: as §2
# A10 = assay: Induction of microtubule loss in rat A10 cells at 5 uM after 24 hrs; assay type: functional, cell-based
IC50 (MCF7 [5]) [nM],SMILES,IC50 [1] [nM],IC50 (MCF7 [2]) [nM],IC50 [3] [nM],IC50 [4] [nM],IC50 [6] [nM],IC50 [7] [nM],Activity (HL-60 [8]) [%],Activity (HL-60 [9]) [%],Activity (HL-60 [10]) [%],Activity (A10)
–,COc1ccc(CCc2cn(Cc3ccccc3)c3nc(N)nc(C)c23)cc1,31700,13000,21700,22700,–,–,–,–,–,–
2.8,CC[C@]1(O)C[C@@H]2CN(CCc3c([nH]c4ccccc34)[C@@](C(=O)OC)(c3cc4c(cc3OC)N(C)[C@H]3[C@@](O)(C(=O)OC)[C@H](OC(C)=O)[C@]5(CC)C=CCN6CC[C@]43[C@@H]65)C2)C1 [VINBLASTINE],–,–,–,–,> 375,3,83.3,6.6,10.1,Active
0.6,CC[C@]1(O)C[C@H]2CN(CCc3c([nH]c4ccccc34)[C@@](C(=O)OC)(c3cc4c(cc3OC)N(C=O)[C@H]3[C@@](O)(C(=O)OC)[C@H](OC(C)=O)[C@]5(CC)C=CCN6CC[C@]43[C@@H]65)C2)C1 [VINCRISTINE],–,–,–,–,100,9.3,–,–,–,–
